The term Kd denotes a measure of binding affinity in units of concentration. Low values mean tighter binding, high ones weaker binding. In general, IC50 refers to the point on the concentration scale where inhibition reaches its midpoint. Read a low IC50 as greater potency.

Assay [1] has as its target T1, Ribonucleoside-diphosphate reductase subunit alpha (Mycobacterium tuberculosis, UniProt P9WH75).
T1 sequence (P9WH75 whole entry): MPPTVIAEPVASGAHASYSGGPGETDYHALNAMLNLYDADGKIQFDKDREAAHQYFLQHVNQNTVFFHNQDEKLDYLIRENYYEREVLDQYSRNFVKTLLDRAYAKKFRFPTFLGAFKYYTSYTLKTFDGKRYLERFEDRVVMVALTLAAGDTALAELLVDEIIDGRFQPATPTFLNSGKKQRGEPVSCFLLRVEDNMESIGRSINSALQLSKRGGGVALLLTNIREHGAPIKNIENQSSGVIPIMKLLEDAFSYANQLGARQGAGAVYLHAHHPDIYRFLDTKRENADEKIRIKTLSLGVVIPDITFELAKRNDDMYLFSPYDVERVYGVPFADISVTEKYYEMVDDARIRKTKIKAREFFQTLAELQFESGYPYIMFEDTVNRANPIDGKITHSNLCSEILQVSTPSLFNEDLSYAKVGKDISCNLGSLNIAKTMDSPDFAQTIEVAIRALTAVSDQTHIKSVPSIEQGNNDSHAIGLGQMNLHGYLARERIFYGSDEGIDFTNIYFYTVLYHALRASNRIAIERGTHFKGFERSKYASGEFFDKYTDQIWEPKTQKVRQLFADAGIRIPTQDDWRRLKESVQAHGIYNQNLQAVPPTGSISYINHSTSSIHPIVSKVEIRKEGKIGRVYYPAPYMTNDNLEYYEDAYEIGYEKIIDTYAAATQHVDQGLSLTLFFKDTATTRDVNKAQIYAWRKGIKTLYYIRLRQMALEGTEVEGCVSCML
Put plainly: Displacement of Dansyl-Gly-Ser-Gly-Glu-Asp-Asp-Asp-Trp-Asp-Phe from C-terminal R1 subunit of Mycobacterium tuberculosis ribonucleotide reductase by fluorescence polarization assay. The method, boiled down: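 Competitive fluorescence polarization: compounds compete with a fluorescent probe carrying the R2 C-terminal sequence for binding to M. tuberculosis R1, and dissociation constants (KD2) are derived. Compound stocks are 5–25 mM in 100% DMSO.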
A general note: Fluorescence polarisation rises when a labelled molecule tumbles more slowly, as on binding a larger partner.

Assay [2] in a line: Inhibition of Mycobacterium tuberculosis ribonucleotide reductase by [3H]CDP assay. In a few lines: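 CDP reduction is read as cpm. IC50 is the concentration giving a 50% cpm reduction, averaged from three separate experiments with standard deviation.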

Ac-EDDDWDF-OH: the Kd in assay [1] amounted to 8.3 µM. This compound also yielded an IC50 in assay [2] of 20 µM.
On to `CC(=O)N[C@@H](CC(=O)O)C(=O)Nc1cccc2c1N[C@@H](Cc1c[nH]c3ccccc13)C(=O)N(CC(=O)N[C@@H](Cc1ccccc1)C(=O)O)C2`, for which the Kd in assay [1] is more than 150 µM.
Turning to `O=C(O)C[C@H](NC(=O)OCC1c2ccccc2-c2ccccc21)C(=O)Nc1cccc2c1N[C@@H](Cc1c[nH]c3ccccc13)C(=O)N(CC(=O)N[C@@H](Cc1ccccc1)C(=O)O)C2`, in assay [1], the Kd stood at 1.6 µM.
For the compound `O=C(O)CN1Cc2cccc(NC(=O)OCC3c4ccccc4-c4ccccc43)c2N[C@@H](Cc2c[nH]c3ccccc23)C1=O`, the affinity in assay [1], expressed as Kd, was 8.1 µM. In assay [2], this compound returned an IC50 of 24 µM.
Compound `O=C(Nc1cccc2c1N[C@@H](Cc1c[nH]c3ccccc13)C(=O)N(CCO)C2)OCC1c2ccccc2-c2ccccc21` displayed a Kd in assay [1] of 26 µM. The compound also gave an IC50 in assay [2] of 171 µM.
In turn, `CC(=O)N[C@@H](CCC(=O)O)C(=O)N[C@@H](CC(=O)O)C(=O)N[C@@H](CC(=O)O)C(=O)Nc1cccc2c1N[C@@H](Cc1c[nH]c3ccccc13)C(=O)N(CC(=O)N[C@@H](Cc1ccccc1)C(=O)O)C2` displayed a Kd in assay [1] of 81 µM.
Take `CC(=O)N[C@@H](CCC(=O)O)C(=O)N[C@@H](CC(=O)O)C(=O)N[C@@H](CC(=O)O)C(=O)N[C@@H](CC(=O)O)C(=O)Nc1cccc2c1N[C@@H](Cc1c[nH]c3ccccc13)C(=O)N(CC(=O)N[C@@H](Cc1ccccc1)C(=O)O)C2`: the Kd in assay [1] worked out at 27 µM. Moreover, in assay [2], the IC50 turned out to be 64 µM.

The values above are taken from ChEMBL document CHEMBL2346649, “Novel pseudopeptides incorporating a benzodiazepine-based turn mimetic--targeting Mycobacterium tuberculosis ribonucleotide reductase” (Bioorg Med Chem, 2013).
